From paper PMC7455490 (Science Advances, 2020)
Where no end group is shown, it is not given here. [ ]: non-standard residue; d: D form.

Columns and labels:
[1] = tested on: dorsal skin of C57BL/6 mice; assay: Skin penetration test, fluorescence in skin slices; assay type: in vivo; settings: topical, 10 μg per mouse, 6 hours, fluorescence microscopy
Procedure, shortened: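 C57BL/6 mice, 4 weeks old, were anaesthetised and had their dorsal skin depilated. Once skin had restored full function, GFP-labelled test vesicles or free FITC-BSA were applied topically. After 6 h the mice were killed by cervical dislocation, and treated dorsal skin was collected, washed, paraffin-embedded and cut into 6 μm sections. Penetration depth was observed by fluorescence microscopy.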

[2] = Transdermal delivery of TRAIL, Franz diffusion cells; assay type: in vitro ADME, mice; settings: C57BL/6 mouse skin, ELISA, n = 3
Procedure, shortened: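 Excised C57BL/6 mouse skin was mounted in Franz diffusion cells, with vesicle suspensions (1 μg/ml) in the donor cell. Receptor samples were withdrawn at 0.5, 1, 2, 4, 8, 10 and 24 h and replaced with fresh PBS. TRAIL in the receptor samples was quantified by ELISA.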

[3] = Bioactivity of TRAIL at high temperatures; settings: 55 and 60°C, n = 3
[4] = tested on: B16F10 melanoma in C57BL/6 mice; assay: Antitumor performance, second wave; assay type: in vivo; settings: NIR 0.6 W/cm^2, within 3 min, thermographic imaging
Procedure, shortened: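 B16F10 cells (3 × 10^6 per mouse) implanted s.c. in right flank of C57BL/6 mice; treatment began at 100 mm3 tumors. Groups (n = 6) got topical ICG-loaded test formulations (0.5 mg OMV/kg). Unabsorbed material was wiped off at 12 h, then the whole tumor was irradiated under anaesthesia at 808 nm, 0.6 W/cm2, 3 min. Tumor sections: TUNEL with proteinase K (20 μg/ml), fluorescein-dUTP 90 min, DAPI counterstain, confocal imaging. Also Fontana-Masson melanin stain, and IHC for cleaved caspase 3, CD63 and S100-β with HRP secondaries and hematoxylin counterstain.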

[5] = Photothermal response to NIR irritation; assay type: physicochemical; settings: 1 μg/ml, 808 nm NIR 2 W/cm^2 for 3 min, n = 3
[6] = tested on: B16F10 cells; assay: WB protein levels in treated B16F10 cells or their derived OMVs; assay type: cell-based, mouse; settings: B16F10, + NIR (Fig. 4G)
[7] = tested on: B16F10 cells; assay: qRT-PCR gene levels in treated B16F10 cells; assay type: cell-based, mouse; settings: B16F10, + NIR, n = 3
[8] = tested on: B16F10 tumor-bearing mice; assay: In vivo distribution after topical application, fluorescence imaging; settings: 10 μg per mouse, 1, 3 and 6 hours
Procedure, shortened: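 Mice were anaesthetized and dorsal skin depilated, then DiI-labelled peptide-modified vesicles were applied topically. Whole-body fluorescence was imaged. Tumors and major organs were collected for fluorescence imaging at 6 hours after application.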

[9] = tested on: L02 cells; assay: Peptide binding by flow cytometry, L02; assay type: cell-based, human; settings: 5 μM peptide, 2 hours, low αvβ3 expression
Procedure, shortened: (§1)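 Cells were grown in DMEM with 10% FBS and penicillin/streptomycin at 37°C, 5% CO2. They were seeded at 10^6 per well and cultured 24 h at 37°C. Then 5 μM test peptide was added for 2 h. Cells were washed twice with 4°C PBS, and intracellular fluorescence intensity was read by flow cytometry.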

[10] = tested on: B16F10 cells; assay: Peptide binding by flow cytometry, B16F10; assay type: cell-based, mouse; settings: 5 μM peptide, 2 hours, compared with L02 cells
Procedure, shortened: as §1

[11] = target: αvβ3 integrin on B16F10 melanoma cells (mouse (endogenous in B16F10), UniProt P43406 31-1044; O54890 26-787); assay: flow cytometry on cells
[12] = target: human recombinant αvβ3 integrin (R&D Systems), NT-647 labelled (human) (UniProt P06756); assay: MST

Sequence of αvβ3 integrin on B16F10 melanoma cells (P43406 31-1044, chain 1 of 2): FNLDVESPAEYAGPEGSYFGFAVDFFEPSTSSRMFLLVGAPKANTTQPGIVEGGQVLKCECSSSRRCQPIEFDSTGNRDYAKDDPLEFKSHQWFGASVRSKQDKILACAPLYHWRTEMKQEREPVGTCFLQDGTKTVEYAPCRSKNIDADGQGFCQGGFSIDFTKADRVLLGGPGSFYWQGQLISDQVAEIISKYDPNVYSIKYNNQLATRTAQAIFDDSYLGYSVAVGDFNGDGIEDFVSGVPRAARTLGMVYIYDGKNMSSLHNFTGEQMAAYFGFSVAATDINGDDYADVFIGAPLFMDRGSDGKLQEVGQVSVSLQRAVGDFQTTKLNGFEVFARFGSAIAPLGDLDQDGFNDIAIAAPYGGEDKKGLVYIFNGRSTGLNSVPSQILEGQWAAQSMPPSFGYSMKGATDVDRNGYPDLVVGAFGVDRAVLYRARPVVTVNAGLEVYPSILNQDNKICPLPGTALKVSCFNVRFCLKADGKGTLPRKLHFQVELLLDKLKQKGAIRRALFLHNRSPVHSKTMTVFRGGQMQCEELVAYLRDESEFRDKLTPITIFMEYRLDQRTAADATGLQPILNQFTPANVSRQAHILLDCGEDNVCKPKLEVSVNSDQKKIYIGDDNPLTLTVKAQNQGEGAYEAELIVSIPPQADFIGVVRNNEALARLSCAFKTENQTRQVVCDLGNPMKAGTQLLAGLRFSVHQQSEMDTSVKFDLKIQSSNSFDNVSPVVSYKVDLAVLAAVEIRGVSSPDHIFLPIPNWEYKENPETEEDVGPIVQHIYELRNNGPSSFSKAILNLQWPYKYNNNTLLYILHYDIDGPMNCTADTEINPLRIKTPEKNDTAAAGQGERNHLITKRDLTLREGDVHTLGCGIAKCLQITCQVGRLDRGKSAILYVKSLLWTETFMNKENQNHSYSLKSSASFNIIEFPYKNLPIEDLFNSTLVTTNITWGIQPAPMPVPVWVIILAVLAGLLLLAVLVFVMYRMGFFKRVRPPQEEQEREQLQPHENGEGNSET
Sequence of αvβ3 integrin on B16F10 melanoma cells (O54890 26-787, chain 2 of 2): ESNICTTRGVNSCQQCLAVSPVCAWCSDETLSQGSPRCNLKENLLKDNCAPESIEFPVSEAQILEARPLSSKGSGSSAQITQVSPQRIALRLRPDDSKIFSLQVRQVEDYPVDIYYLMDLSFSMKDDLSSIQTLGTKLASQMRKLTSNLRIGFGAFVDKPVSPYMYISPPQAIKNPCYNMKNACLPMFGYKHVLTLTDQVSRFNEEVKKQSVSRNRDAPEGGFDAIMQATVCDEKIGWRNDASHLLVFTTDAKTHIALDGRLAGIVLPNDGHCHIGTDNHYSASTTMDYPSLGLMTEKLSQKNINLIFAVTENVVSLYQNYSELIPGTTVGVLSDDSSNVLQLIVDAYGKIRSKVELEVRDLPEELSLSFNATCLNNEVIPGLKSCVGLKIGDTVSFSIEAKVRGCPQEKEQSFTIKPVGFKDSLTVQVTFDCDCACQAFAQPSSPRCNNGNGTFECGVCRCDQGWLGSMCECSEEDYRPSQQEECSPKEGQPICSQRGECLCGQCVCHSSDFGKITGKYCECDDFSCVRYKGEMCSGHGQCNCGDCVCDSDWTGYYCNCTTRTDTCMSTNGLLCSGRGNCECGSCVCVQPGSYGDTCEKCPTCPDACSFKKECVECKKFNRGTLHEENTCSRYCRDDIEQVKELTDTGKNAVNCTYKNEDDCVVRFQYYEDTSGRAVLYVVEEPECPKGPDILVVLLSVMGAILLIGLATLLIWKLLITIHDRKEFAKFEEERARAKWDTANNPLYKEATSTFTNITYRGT

## FITC-BSA: fluorescein isothiocyanate (FITC)–labeled bovine serum albumin
[1]
  penetration through SC, fluorescence in skin slices: incapable of penetrating through SC

## TRAIL: Recombinant human tumor necrosis factor related apoptosis-inducing ligand
[2]
  transdermal amount of TRAIL: too low to be detected
[3]
  bioactivity of TRAIL at high temperatures: No loss of bioactivity

## CC1(C)C(/C=C/C=C/C=C/C=C2\N(CCCCS(=O)(=O)O)c3ccc4ccccc4c3C2(C)C)=[N+](CCCCS(=O)(=O)[O-])c2ccc3ccccc3c21 [ICG, indocyanine green]
[4]
  temperature of tumor sites: around 32 °C
[5]
  temperature reached from 25°C upon NIR irritation: 35 °C
[6]
  increase of cleaved caspase 3 level: 2.4 fold
  increase of cleaved caspase 8 level: 3.3 fold
[7]
  c-FLIP mRNA level, decreased to: 63%
  survivin mRNA level, decreased to: 56%

## CCCCCCCCCCCCCCCCCCN1C(=CC=CC2=[N+](CCCCCCCCCCCCCCCCCC)c3ccccc3C2(C)C)C(C)(C)c2ccccc21.[O-][Cl+3]([O-])([O-])[O-] [Dil, 1,1′-dioctadecyl-3,3,3′,3′-tetramethylindocarbocyanine perchlorate]
[8]
  fluorescence at tumor site after topical application: Low fluorescent signal

## RhB-RGP: rhodamine B–labeled RGP (RW[code r]NMGGGGIVRRADRAAVP; also: rhodamine B label, position not given here)
[9]
  binding to L02 cells: weak binding
[10]
  binding to B16F10 cells: significantly enhanced

B1: rhodamine B-labeled RGP (RhB-RGP) (peptide)
peptide: RW[code r]NMGGGGIVRRADRAAVP
modifications: also: rhodamine B label, position not given here
[11]
  fold fluorescence intensity against RhB-RGD: 6.3 fold

B2: RGP (RWr…), αvβ3 integrin-specific peptide (peptide)
peptide: RWRNMGGGGIVRRADRAAVP
modifications: not fully specified (residue 3); printed as RWrNMGGGGIVRRADRAAVP
[12]
  Kd: 1.54 nM
